Source: ChEMBL document CHEMBL5252639, “Exploration of cytotoxic potential and tubulin polymerization inhibition activity of cis-stilbene-1,2,3-triazole congeners” (RSC Med Chem, 2023)

Assays:
HCT-116 [1] = assay: Induction of cell cycle arrest in human HCT-116 cells assessed as accumulation of cells at G0/G1 phase at 1.62 uM measured after 24 hrs by PI staining based flow cytometry analysis relative to control (reference value: 70.34%)
HCT-116 [2] = assay: Induction of apoptosis in human HCT-116 cells assessed as necrotic cells at 6.50 uM measured after 24 hrs by Annexin V-FITC/propidium iodide staining based flow cytometry (reference value: 0.00%); assay type: functional; settings: dose 6.5 µM
HCT-116 [3] = assay: Induction of apoptosis in human HCT-116 cells assessed as viable cells at 1.62 uM measured after 24 hrs by Annexin V-FITC/propidium iodide staining based flow cytometry (reference value: 99.71%); assay type: functional; settings: read-out: Activity
HCT-116 [4] = assay: Induction of cell cycle arrest in human HCT-116 cells assessed as accumulation of cells at S phase at 3.25 uM measured after 24 hrs by PI staining based flow cytometry analysis relative to control (reference value: 5.55%)
HCT-116 [5] = assay: Induction of morphological change in human HCT-116 cells assessed as cell rounding incubated for 24 hrs by phase contrast microscopic analysis; assay type: functional, cell-based; settings: dose 1.62-6.5 µM
Method in brief: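 HCT-116 plated at 1 × 10^6 cells/mL in RPMI + 10% FBS and allowed to adhere 24 h at 37 °C, 5% CO2. […] After 24 h, morphology imaged by phase-contrast microscopy at 20X.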

HCT-116 [6] = assay: Induction of apoptosis in human HCT-116 cells assessed as necrotic cells at 3.25 uM measured after 24 hrs by Annexin V-FITC/propidium iodide staining based flow cytometry (reference value: 0.00%); assay type: functional
Tubulin = assay: Inhibition of tubulin polymerization in human HCT-116 cells; assay type: cell-based
HCT-116 [7] = assay: Induction of apoptosis in human HCT-116 cells assessed as viable cells at 6.50 uM measured after 24 hrs by Annexin V-FITC/propidium iodide staining based flow cytometry (reference value: 99.71%); assay type: functional; settings: read-out: Activity
HCT-116 [8] = assay: Induction of apoptosis in human HCT-116 cells assessed as viable cells at 3.25 uM measured after 24 hrs by Annexin V-FITC/propidium iodide staining based flow cytometry (reference value: 99.71%); assay type: functional; settings: read-out: Activity
Tubulin (Homo sapiens) = Tubulin (Homo sapiens) (UniProt P68371+Q9H4B7+P0DPH7+P68366+Q13509+Q71U36+P04350+Q3ZCM7+P07437+P68363+Q9BQE3+Q6PEY2+Q13885+Q9BVA1+Q9BUF5); assay: Inhibition of tubulin polymerization in human HCT-116 cells at 1.62 uM measured after 1 hr relative to control; assay type: cell-based
HCT-116 [9] = assay: Induction of apoptosis in human HCT-116 cells assessed as late apoptotic cells at 6.50 uM measured after 24 hrs by Annexin V-FITC/propidium iodide staining based flow cytometry (reference value: 0.00%); assay type: functional; settings: dose 6.5 µM
HCT-116 [10] = assay: Induction of cell cycle arrest in human HCT-116 cells assessed as accumulation of cells at S phase at 6.50 uM measured after 48 hrs by PI staining based flow cytometry analysis relative to control (reference value: 5.55%); assay type: functional; settings: dose 6.5 µM

IC50 (Tubulin): 4.51 µM
inhibition (Tubulin (Homo sapiens)): 33.4%
SMILES: COc1ccc(/C=C(/C(=O)OCc2cn(Cc3cc(F)ccc3F)nn2)c2ccc(OC)c(OC)c2)cc1OC
Activity (HCT-116 [1]): 70.12%
Activity (HCT-116 [2]): 12.94%
viability at 1.62 µM (HCT-116 [3]): 81.7%
Activity (HCT-116 [4]): 9.51%
Activity (HCT-116 [5]): Dose-Dependent Effect
Activity (HCT-116 [6]): 16.66%
viability at 6.5 µM (HCT-116 [7]): 27.5%
viability at 3.25 µM (HCT-116 [8]): 44.6%
Activity (HCT-116 [9]): 49.32%
Activity (HCT-116 [10]): 12.73%
